Data: PMC4929832 (Nature, 2016)
pEC50, pIC50: −log10 of the molar value.

Experiments:
FRAP1 = FRAP1 (Homo sapiens, UniProt P42345); test: kinase panel; assay type: biochemical
CK1-GAMMA2 = CK1-GAMMA2 (Homo sapiens, UniProt P78368); test: kinase panel; assay type: biochemical
GRK3 = GRK3 (Homo sapiens, UniProt P35626); test: kinase panel; assay type: biochemical
PASK = PASK (Homo sapiens, UniProt Q96RG2); test: kinase panel; assay type: biochemical
CLK1 = CLK1 (Homo sapiens, UniProt P49759); test: kinase panel; assay type: biochemical
GRK6 = GRK6 (Homo sapiens, UniProt P43250); test: kinase panel; assay type: biochemical
GSK-3-ALPHA = GSK-3-ALPHA (Homo sapiens, UniProt P49840); test: kinase panel; assay type: biochemical
PI3K-DELTA = PI3K-DELTA (Homo sapiens, UniProt O00329); test: kinase panel; assay type: biochemical
AURORA-B = AURORA-B (Homo sapiens, UniProt Q96GD4); test: kinase panel; assay type: biochemical
PKA = PKA (Homo sapiens, UniProt P17612); test: kinase panel; assay type: biochemical
SRMS = SRMS (Homo sapiens, UniProt Q9H3Y6); test: kinase panel; assay type: biochemical
BRSK2 = BRSK2 (Homo sapiens, UniProt Q8IWQ3); test: kinase panel; assay type: biochemical
MST3 = MST3 (Homo sapiens, UniProt Q9Y6E0); test: kinase panel; assay type: biochemical
EPH-A8 = EPH-A8 (Homo sapiens, UniProt P29322); test: kinase panel; assay type: biochemical
JAK2 = JAK2 (Homo sapiens, UniProt O60674); test: kinase panel; assay type: biochemical
CAMK2D = CAMK2D (Homo sapiens, UniProt Q13557); test: kinase panel; assay type: biochemical
JAK3 = JAK3 (Homo sapiens, UniProt P52333); test: kinase panel; assay type: biochemical
NEK2 = NEK2 (Homo sapiens, UniProt P51955); test: kinase panel; assay type: biochemical
PLK3 = PLK3 (Homo sapiens, UniProt Q9H4B4); test: kinase panel; assay type: biochemical
CDK3-CYCLINE = CDK3-CYCLINE (Homo sapiens, UniProt Q00526); test: kinase panel; assay type: biochemical
PRKD1 = PRKD1 (Homo sapiens, UniProt Q15139); test: kinase panel; assay type: biochemical
P38-ALPHA = P38-ALPHA (Homo sapiens, UniProt Q16539); test: kinase panel; assay type: biochemical
PRKD2 = PRKD2 (Homo sapiens, UniProt Q9BZL6); test: kinase panel; assay type: biochemical
TRKC = TRKC (Homo sapiens, UniProt Q16288); test: kinase panel; assay type: biochemical
CDK5 = CDK5 (Homo sapiens, UniProt Q00535); test: kinase panel; assay type: biochemical
P38-BETA = P38-BETA (Homo sapiens, UniProt Q15759); test: kinase panel; assay type: biochemical
FGFR3 = FGFR3 (Homo sapiens, UniProt P22607); test: kinase panel; assay type: biochemical
TTK = TTK (Homo sapiens, UniProt P33981); test: kinase panel; assay type: biochemical
CDK9-CYCLINT1 = CDK9-CYCLINT1 (Homo sapiens, UniProt P50750); test: kinase panel; assay type: biochemical
TYK2 = TYK2 (Homo sapiens, UniProt P29597); test: kinase panel; assay type: biochemical
MAP4K2 = MAP4K2 (Homo sapiens, UniProt Q12851); test: kinase panel; assay type: biochemical
PAK2 = PAK2 (Homo sapiens, UniProt Q13177); test: kinase panel; assay type: biochemical
YES = YES (Homo sapiens, UniProt P07947); test: kinase panel; assay type: biochemical
RIPK2 = RIPK2 (Homo sapiens, UniProt O43353); test: kinase panel; assay type: biochemical
Alpha1A adrenergic = Alpha1A adrenergic (Homo sapiens, UniProt P35348); test: Alpha1A adrenergic calcium flux assay; assay type: cell-based
Histamine H1 receptor = Histamine H1 receptor (Homo sapiens, UniProt P35367); test: Histamine H1 receptor assay; assay type: binding
Monoamine Oxidase A = Monoamine Oxidase A (Homo sapiens, UniProt P21397); test: Monoamine Oxidase A assay; assay type: biochemical
Phosphodiesterase 4D = Phosphodiesterase 4D (Homo sapiens, UniProt Q08499); test: Phosphodiesterase 4D assay; assay type: biochemical
H1975 cells = test: Proliferation assay; assay type: cell-based
Summary of the method: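 Cells were maintained in 10% FBS/RPMI with penicillin/streptomycin and plated at 500 cells/well in 10% FBS RPMI. Serially diluted test compound was pin-transferred. Viability was read after 3 days by CellTiter-Glo luminescence and normalized to 0.1% DMSO-treated cells and empty wells. EC50 was obtained by non-linear regression curve fitting.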

[1] = tested on: L858R/T790M/C797S EGFR Ba/F3 cells; test: Ba/F3 cell proliferation; assay type: cell-based; conditions: EAI045 in combination with cetuximab, 72 hours
Summary of the method: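 Ba/F3 cells, either parental or stably expressing mutant EGFR lines described earlier, were exposed to the test compound for 72 hours. Cell numbers were set empirically. Growth was read by MTS assay. Each point was run in six wells, and each experiment was repeated at least three times. Curves were fitted by non-linear regression to a sigmoidal dose response.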

CK1-GAMMA2, sequence (P78368 whole entry): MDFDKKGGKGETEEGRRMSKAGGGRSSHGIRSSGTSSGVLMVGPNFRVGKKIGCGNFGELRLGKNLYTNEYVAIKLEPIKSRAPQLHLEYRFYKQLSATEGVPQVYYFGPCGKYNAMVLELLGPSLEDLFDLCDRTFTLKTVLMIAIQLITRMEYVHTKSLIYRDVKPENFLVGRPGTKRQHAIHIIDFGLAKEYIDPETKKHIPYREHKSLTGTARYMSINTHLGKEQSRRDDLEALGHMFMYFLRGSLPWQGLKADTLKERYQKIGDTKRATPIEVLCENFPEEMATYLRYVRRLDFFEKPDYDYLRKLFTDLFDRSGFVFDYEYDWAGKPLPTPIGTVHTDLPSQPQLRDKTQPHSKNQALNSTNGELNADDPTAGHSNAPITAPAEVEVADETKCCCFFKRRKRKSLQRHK
MAP4K2, sequence (Q12851 whole entry): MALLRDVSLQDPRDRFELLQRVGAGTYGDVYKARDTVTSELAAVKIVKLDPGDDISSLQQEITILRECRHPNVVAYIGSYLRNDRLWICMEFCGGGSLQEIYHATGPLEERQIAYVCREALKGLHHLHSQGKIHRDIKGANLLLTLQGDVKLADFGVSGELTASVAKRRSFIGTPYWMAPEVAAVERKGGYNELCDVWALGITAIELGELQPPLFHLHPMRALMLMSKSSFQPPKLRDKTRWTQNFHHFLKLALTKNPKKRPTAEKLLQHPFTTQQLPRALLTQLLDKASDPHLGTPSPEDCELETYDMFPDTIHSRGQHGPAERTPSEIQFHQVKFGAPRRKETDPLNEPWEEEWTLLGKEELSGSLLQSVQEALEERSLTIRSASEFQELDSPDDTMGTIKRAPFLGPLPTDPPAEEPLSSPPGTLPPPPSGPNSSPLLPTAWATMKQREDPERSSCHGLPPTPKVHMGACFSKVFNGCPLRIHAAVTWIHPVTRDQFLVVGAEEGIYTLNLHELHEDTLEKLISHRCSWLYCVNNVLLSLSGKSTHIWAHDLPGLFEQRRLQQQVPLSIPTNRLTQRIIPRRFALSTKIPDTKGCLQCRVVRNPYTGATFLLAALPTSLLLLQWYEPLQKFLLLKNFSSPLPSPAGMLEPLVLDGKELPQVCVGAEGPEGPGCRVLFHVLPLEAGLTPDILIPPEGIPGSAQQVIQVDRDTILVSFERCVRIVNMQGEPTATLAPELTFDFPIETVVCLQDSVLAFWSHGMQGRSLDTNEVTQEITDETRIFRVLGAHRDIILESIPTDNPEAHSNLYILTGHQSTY
CAMK2D, sequence (Q13557 whole entry): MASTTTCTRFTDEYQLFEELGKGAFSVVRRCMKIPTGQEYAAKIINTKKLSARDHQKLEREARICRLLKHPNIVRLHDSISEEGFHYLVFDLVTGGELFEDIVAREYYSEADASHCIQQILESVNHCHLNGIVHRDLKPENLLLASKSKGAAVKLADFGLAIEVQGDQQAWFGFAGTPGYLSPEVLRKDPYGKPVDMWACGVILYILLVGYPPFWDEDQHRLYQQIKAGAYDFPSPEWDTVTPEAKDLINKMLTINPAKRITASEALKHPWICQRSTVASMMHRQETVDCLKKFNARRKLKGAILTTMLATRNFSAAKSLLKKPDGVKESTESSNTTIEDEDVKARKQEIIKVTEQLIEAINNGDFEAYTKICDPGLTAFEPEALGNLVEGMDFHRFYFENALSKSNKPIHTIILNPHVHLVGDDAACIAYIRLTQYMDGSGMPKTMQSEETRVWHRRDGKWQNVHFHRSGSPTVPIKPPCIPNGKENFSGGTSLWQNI
GRK3, sequence (P35626 whole entry): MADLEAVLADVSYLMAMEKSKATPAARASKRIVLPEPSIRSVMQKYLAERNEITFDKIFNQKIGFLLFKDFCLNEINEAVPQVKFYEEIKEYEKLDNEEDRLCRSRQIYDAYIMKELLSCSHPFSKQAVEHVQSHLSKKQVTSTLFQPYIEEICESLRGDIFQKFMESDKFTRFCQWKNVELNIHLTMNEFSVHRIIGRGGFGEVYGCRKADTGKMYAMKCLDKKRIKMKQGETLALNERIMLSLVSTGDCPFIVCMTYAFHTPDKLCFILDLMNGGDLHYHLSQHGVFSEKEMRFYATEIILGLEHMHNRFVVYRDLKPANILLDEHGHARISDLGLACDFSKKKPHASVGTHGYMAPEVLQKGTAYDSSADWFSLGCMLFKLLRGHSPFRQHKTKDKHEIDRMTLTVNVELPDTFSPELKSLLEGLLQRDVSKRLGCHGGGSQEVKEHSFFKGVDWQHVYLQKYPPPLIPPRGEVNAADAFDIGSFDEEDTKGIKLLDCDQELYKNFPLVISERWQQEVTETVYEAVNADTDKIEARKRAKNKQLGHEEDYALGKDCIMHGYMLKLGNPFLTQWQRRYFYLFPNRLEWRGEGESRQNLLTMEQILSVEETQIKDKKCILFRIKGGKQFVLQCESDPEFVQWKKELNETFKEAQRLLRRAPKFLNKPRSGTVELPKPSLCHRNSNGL
PASK, sequence (Q96RG2 whole entry): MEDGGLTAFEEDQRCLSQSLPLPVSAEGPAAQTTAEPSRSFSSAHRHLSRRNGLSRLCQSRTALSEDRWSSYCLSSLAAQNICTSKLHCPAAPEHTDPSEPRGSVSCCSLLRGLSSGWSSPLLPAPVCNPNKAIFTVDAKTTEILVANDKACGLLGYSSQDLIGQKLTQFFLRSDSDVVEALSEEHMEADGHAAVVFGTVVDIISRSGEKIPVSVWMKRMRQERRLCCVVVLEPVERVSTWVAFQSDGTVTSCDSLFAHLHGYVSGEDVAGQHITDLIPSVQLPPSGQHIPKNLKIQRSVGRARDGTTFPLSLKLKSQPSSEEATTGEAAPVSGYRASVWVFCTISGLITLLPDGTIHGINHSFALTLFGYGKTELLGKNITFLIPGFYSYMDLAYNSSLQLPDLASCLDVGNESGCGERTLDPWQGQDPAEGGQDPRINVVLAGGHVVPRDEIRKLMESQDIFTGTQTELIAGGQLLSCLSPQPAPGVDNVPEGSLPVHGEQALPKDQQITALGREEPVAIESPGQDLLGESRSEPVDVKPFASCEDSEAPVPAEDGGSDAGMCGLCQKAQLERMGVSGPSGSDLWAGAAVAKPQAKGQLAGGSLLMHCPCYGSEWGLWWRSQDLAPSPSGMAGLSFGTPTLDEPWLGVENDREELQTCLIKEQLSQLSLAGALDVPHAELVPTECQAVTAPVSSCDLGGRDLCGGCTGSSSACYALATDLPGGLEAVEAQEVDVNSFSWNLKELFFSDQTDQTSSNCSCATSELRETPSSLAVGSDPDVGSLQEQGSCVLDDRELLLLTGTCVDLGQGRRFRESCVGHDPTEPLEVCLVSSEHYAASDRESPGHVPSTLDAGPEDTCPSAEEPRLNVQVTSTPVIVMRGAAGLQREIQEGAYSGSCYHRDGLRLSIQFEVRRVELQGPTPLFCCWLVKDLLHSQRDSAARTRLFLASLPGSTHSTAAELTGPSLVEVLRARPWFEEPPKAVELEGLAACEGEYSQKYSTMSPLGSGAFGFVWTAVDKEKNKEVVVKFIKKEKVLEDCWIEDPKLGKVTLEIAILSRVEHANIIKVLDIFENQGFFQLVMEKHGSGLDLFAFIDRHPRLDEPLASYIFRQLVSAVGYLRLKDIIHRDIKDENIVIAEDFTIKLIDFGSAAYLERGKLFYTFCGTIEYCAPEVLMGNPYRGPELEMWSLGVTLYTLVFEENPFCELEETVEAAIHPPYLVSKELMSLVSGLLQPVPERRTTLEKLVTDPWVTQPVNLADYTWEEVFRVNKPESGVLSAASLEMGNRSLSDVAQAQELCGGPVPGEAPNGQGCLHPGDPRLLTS
TRKC, sequence (Q16288 32-839): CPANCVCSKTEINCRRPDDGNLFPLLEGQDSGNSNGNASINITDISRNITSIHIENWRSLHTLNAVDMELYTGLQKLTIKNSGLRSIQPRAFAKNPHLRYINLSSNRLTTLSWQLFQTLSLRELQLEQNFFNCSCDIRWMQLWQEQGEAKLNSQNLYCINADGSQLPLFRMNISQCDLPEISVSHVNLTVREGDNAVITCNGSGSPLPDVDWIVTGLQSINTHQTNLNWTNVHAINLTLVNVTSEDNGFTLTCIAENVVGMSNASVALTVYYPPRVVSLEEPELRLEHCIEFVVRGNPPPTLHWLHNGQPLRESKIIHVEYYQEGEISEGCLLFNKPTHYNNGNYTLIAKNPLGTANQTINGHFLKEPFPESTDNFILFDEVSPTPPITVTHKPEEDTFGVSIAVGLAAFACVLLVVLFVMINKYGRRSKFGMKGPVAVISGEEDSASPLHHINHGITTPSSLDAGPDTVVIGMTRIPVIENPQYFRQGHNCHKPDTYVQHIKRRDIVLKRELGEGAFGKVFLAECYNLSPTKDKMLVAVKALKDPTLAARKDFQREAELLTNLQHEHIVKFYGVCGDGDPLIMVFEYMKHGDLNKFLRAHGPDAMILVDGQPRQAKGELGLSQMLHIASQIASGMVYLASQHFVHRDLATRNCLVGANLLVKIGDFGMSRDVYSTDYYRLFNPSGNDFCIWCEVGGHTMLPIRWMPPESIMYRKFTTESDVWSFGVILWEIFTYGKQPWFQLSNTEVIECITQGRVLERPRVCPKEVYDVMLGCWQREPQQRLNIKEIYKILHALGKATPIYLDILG
P38-BETA, sequence (Q15759 whole entry): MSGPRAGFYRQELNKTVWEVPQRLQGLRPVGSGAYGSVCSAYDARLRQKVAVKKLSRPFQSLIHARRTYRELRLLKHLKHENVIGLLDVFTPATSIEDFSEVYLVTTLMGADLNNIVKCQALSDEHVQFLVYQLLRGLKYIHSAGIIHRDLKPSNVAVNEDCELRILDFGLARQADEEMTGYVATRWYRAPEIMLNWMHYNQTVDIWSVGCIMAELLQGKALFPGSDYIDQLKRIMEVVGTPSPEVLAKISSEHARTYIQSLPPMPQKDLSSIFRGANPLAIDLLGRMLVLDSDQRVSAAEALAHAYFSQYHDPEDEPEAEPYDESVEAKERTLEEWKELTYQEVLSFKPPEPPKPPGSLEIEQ

O=C(Nc1nccs1)C(c1cc(F)ccc1O)N1Cc2ccccc2C1=O (centres unmarked) [EAI045, 2-(5-fluoro-2-hydroxyphenyl)-2-(1-oxo-2,3-dihydro-1H-isoindol-2-yl)-N-(1,3-thiazol-2-yl)acetamide]
inhibition at 1 µM (FRAP1): 0% | inhibition at 1 µM (CK1-GAMMA2): 0% | inhibition at 1 µM (GRK3): 0% | inhibition at 1 µM (PASK): 1% | inhibition at 1 µM (CLK1): 0% | inhibition at 1 µM (GRK6): 0% | inhibition at 1 µM (GSK-3-ALPHA): 6% | inhibition at 1 µM (PI3K-DELTA): 0% | inhibition at 1 µM (AURORA-B): 4% | inhibition at 1 µM (PKA): 3% | inhibition at 1 µM (SRMS): 0% | inhibition at 1 µM (BRSK2): 0% | inhibition at 1 µM (MST3): 0% | inhibition at 1 µM (EPH-A8): 0% | inhibition at 1 µM (JAK2): 2% | inhibition at 1 µM (CAMK2D): 4% | inhibition at 1 µM (JAK3): 0% | inhibition at 1 µM (NEK2): 2% | inhibition at 1 µM (PLK3): 5% | inhibition at 1 µM (CDK3-CYCLINE): 0% | inhibition at 1 µM (PRKD1): 0% | inhibition at 1 µM (P38-ALPHA): 0% | inhibition at 1 µM (PRKD2): 2% | inhibition at 1 µM (TRKC): 4% | inhibition at 1 µM (CDK5): 0% | inhibition at 1 µM (P38-BETA): 0% | inhibition at 1 µM (FGFR3): 1% | inhibition at 1 µM (TTK): 0% | inhibition at 1 µM (CDK9-CYCLINT1): 6% | inhibition at 1 µM (TYK2): 0% | inhibition at 1 µM (MAP4K2): 0% | inhibition at 1 µM (PAK2): 0% | inhibition at 1 µM (YES): 0% | inhibition at 1 µM (RIPK2): 0% | pIC50 (Alpha1A adrenergic): < 4.52 | pIC50 (Histamine H1 receptor): < 4.52 | pIC50 (Monoamine Oxidase A): < 4.52 | pIC50 (Phosphodiesterase 4D): < 4.52 | anti-proliferative effect (H1975 cells; H1975, concentrations as high as 10 μM): no anti-proliferative effect | pEC50 (H1975 cells; Homo sapiens, NCI-H1975, 72 h, read-out: EC50 Proliferation): < 5.00 | inhibition of proliferation [1]: potently inhibited
